Published values pooled from the literature.
Lines come from different studies, so protocols differ.
Target: Casein kinase I isoform gamma-1 (CSNK1G1, Homo sapiens, UniProt Q9HCP0)

Compound	test	conditions	endpoint	result
Cc1nc(N2CC[C@@H](O)C2)ncc1-c1cc(C(F)(F)F)cc2[nH]ncc12	cell-free assay, competition with immobilised ligand	1 µM	remaining binding	78%
c1cnn2ncc(-c3ccnc(N4CCC45COC5)n3)c2c1	binding	1 µM	remaining binding	84%
COc1cc2ncnc(Nc3ccc(F)c(Cl)c3)c2cc1OCCCN1CCOCC1	cell-free assay	0.5 µM	remaining signal	99.5%
CCc1ccccc1C(=O)Nc1n[nH]c2c(C)c(F)c(C3C(C#N)=C(C)N(C)C(C)=C3C#N)cc12	cell-free assay, competition with immobilised ligand	1 µM	remaining binding	95%
CC(C)(O)[C@H]1CC[C@H](Nc2ccc3ncc(-c4cccc(C(F)(F)F)c4)n3n2)CC1	enzyme activity, inhibitor	1 µM	remaining activity	93%
CNC(=O)c1ccc(Nc2ncc(C(F)(F)F)c(NCc3nccnc3N(C)S(C)(=O)=O)n2)cc1	cell-free assay, competition with immobilised ligand	0.1 µM	remaining binding	82%
Nc1ncnc2occ(-c3ccc(NC(=O)Nc4cc(C(F)(F)F)ccc4F)cc3)c12	cell-free assay, inhibitor	20 µM	remaining signal	18%
CS(=O)(=O)N1CCCC(NC(=O)[C@H](CCC2CCCCC2)NC(=O)c2ccc(CNC(=O)c3cnc4ccccn34)cc2)C1 (some centres unmarked)	cell-free assay, competition with immobilised ligand	0.1 µM	remaining binding	100%
C[C@@H]1CCN(C(=O)CC#N)C[C@@H]1N(C)c1ncnc2[nH]ccc12	cell-free assay, inhibitor	0.5 µM	remaining signal	101%
COc1cc2ncnc(Nc3ccc(Oc4ccccc4)cc3C)c2cc1OC	enzyme activity, inhibitor	1 µM	inhibition	8%
Cc1ccc(Nc2nccc(N(C)c3ccc4c(C)n(C)nc4c3)n2)cc1S(N)(=O)=O	enzyme activity, inhibitor	10 µM	inhibition	-8%
Cc1sc(C(=O)NC2COC2)cc1-n1cc(NC(=O)Nc2c(F)cccc2Cl)cn1	enzyme activity, inhibitor	10 µM	remaining activity	101%
CC(C)(C)c1nc2c(s1)c1nc(N)ncc1c1ccc(NS(=O)(=O)c3c(F)cccc3F)c(F)c12	enzyme activity, inhibitor, radiometric	1 µM	remaining activity	63%
CNC(=O)c1cc(Oc2ccc(NC(=O)Nc3ccc(Cl)c(C(F)(F)F)c3)cc2)ccn1	enzyme activity, inhibitor	0.3 µM	inhibition	-16%
Cc1cc(NC(=O)c2cccc3cc(-c4cccc5[nH]nc(N)c45)ccc23)ccc1F	enzyme activity, inhibitor	0.1 µM	activity vs control	90%
CCCS(=O)(=O)Nc1ccc(F)c(C(=O)c2c[nH]c3ncc(-c4ccc(Cl)cc4)cc23)c1F	enzyme activity, inhibitor	1 µM	inhibition	< 10%
O=C(O)[C@H]1[C@H](Cn2nnc3ccccc3c2=O)CC[C@@H]1C(=O)c1ccc(OCCC2CCOCC2)cc1	cell-free assay, competition with immobilised ligand	1 µM	remaining binding	94%
O=C1NC(=O)c2cc(Nc3ccc(F)cc3)c(Nc3ccc(F)cc3)cc21	cell-free assay	0.5 µM	remaining signal	96.3%
CC(C)c1ccc(NC(=O)c2cccs2)c(-c2nc3ccccc3[nH]c2=O)c1	enzyme activity, inhibitor	1 µM	activity vs control	102%
COc1ccc2cc(OCC3(C(=O)O)CN(C(=O)c4ccc(F)cc4)C3)ccc2c1	cell-free assay, competition with immobilised ligand	1 µM	remaining binding	94%
